Converted amounts (≈) assume the structure as drawn. The source made the active and inactive calls. The calls are words filed in the database; no cut-off is given here.

We go through two compounds from ChEMBL document CHEMBL4725360, “Optimization of Acetazolamide-Based Scaffold as Potent Inhibitors of Vancomycin-Resistant Enterococcus” (J Med Chem, 2020).

One data set deals with Enterococcus faecalis. Briefly: Inhibition of carbonic anhydrase in Enterococcus faecalis HM-334 assessed as antibacterial activity incubated for 18 to 20 hrs in presence of ambient air by CLSI protocol based broth microdilution assay. As to conditions: time hrs 18-20. The method in brief: (§1)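 CLSI broth microdilution: inoculum about 5 × 10⁵ CFU/mL in trypticase soy broth with serial dilutions of agents. Paired plates incubated at 37 °C for 18–20 h, one set in ambient air ("normal"), the other under 5% CO₂. MIC is the lowest concentration completely inhibiting visible growth.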
On the technique in general: Broth dilution looks for growth in wells or tubes with falling amounts of substance.
On to `CC(=O)Nc1nnc(S(N)(=O)=O)s1` [ACETAZOLAMIDE], for which the MIC is 2 µg/mL.
As for `NS(=O)(=O)c1nnc(NC(=O)CC2CCCCC2)s1`, the MIC stood at 0.03 µg/mL.

In the next data set the test system is Enterococcus faecium. In words: Inhibition of carbonic anhydrase in Enterococcus faecium NR-31971 assessed as antibacterial activity incubated for 18 to 20 hrs in presence of ambient air by CLSI protocol based broth microdilution assay. As to conditions: time hrs 18-20. The method in brief:
as §1
For `CC(=O)Nc1nnc(S(N)(=O)=O)s1` [ACETAZOLAMIDE], the MIC came to 2 µg/mL.
In the case of `NS(=O)(=O)c1nnc(NC(=O)CC2CCCCC2)s1`, the MIC worked out at 0.03 µg/mL.

In a further data set the test system is Enterococcus faecium. Briefly: Antibacterial activity against Enterococcus faecium NR-31903 incubated for 18 to 20 hrs under aerobic condition by CLSI protocol based broth microdilution assay. It is filed as functional. As to conditions: time hrs 18-20. The method in brief:
(§2)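 Broth microdilution per CLSI. Strains grown aerobically overnight on trypticase soy agar at 37 °C. Inoculum set to 0.5 McFarland, diluted in trypticase soy broth to about 5 × 10⁵ CFU/mL. Agents serially diluted, plates incubated aerobically at 37 °C for 18–20 h. MIC is the lowest concentration with no visible growth. Compound stocks 10 mg/mL in DMSO.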
In turn, `NS(=O)(=O)c1nnc(NC(=O)CC2CCCCC2)s1` gave an MIC of 0.125 µg/mL (≈ 0.411 µM).

A further data set deals with Enterococcus faecium. Briefly: Inhibition of carbonic anhydrase in Enterococcus faecium NR-31972 assessed as antibacterial activity incubated for 18 to 20 hrs in presence of ambient air by CLSI protocol based broth microdilution assay. The following applies: time hrs 18-20. A digest of the protocol:
as §1
Regarding `CC(=O)Nc1nnc(S(N)(=O)=O)s1` [ACETAZOLAMIDE], the MIC was found to be 2 µg/mL.
Same read-out and setting: the result for `NS(=O)(=O)c1nnc(NC(=O)CC2CCCCC2)s1` reads 0.06 µg/mL.

The next data set has as its system Enterococcus faecium. Briefly: Bacteriostatic activity against Enterococcus faecium ATCC 700221 assessed as reduction in bacterial burden at 5 times MIC preincubated for 24 hrs followed by replating on soya agar plates and measured after 16 hrs by time-kill assay. It is filed as functional, organism-based.
Conditions: not given
The method in brief: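 E. faecium ATCC 700221 overnight culture diluted in trypticase soy broth to 3.5 × 10⁶ CFU/mL. […] Samples taken at 2, 4, 6, 8, 12 and 24 h, diluted in PBS and plated on trypticase soy agar. Colonies counted after 16 h at 37 °C. Detection limit 100 CFU/mL. Two-way ANOVA with Dunnett's test.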
On to `CC(=O)Nc1nnc(S(N)(=O)=O)s1` [ACETAZOLAMIDE], for which the outcome was Active.

Tested on in another data set: not listed separately
In words: Apparent permeability across basolateral to apical side in human Caco2 cells. Type of data set: ADME, cell-based. As to conditions: caco-2. The method in brief:
(§3)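 Bi-directional Caco-2 monolayer permeability, run at Eurofins: donor at pH 6.5, receiver at pH 7.4, both A→B and B→A. Papp derived from receiver concentration at the end point, incubation time, monolayer area and mid-point donor concentration. Concentrations taken as peak areas.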
With `CC(=O)Nc1nnc(S(N)(=O)=O)s1` [ACETAZOLAMIDE], the Papp B→A (commonly how fast a substance crosses the layer from the basolateral side) worked out at 0.77 ×10⁻⁶ cm/s.

A further data set has as its system Enterococcus faecium. Briefly: Antibacterial activity against Enterococcus faecium NR-28978 incubated for 18 to 20 hrs under aerobic condition by CLSI protocol based broth microdilution assay. Type of data set: functional. As to conditions: time hrs 18-20. A digest of the protocol: as §2
`NS(=O)(=O)c1nnc(NC(=O)CC2CCCCC2)s1` yielded an MIC of 0.125 µg/mL (≈ 0.411 µM).

The next data set has as its system Enterococcus faecium. Briefly: Inhibition of carbonic anhydrase in Enterococcus faecium HM-965 assessed as antibacterial activity incubated for 18 to 20 hrs in presence of 5% CO2 by CLSI protocol based broth microdilution assay. The following applies: time hrs 18-20. A digest of the protocol: as §1
Turning to `CC(=O)Nc1nnc(S(N)(=O)=O)s1` [ACETAZOLAMIDE], the MIC is greater than 64 µg/mL.
On the same count and under the same terms, next, `NS(=O)(=O)c1nnc(NC(=O)CC2CCCCC2)s1`: greater than 64 µg/mL.

The next data set concerns Enterococcus faecium. In words: Inhibition of carbonic anhydrase in Enterococcus faecium ATCC 700221 assessed as antibacterial activity incubated for 18 to 20 hrs in presence of 5% CO2 by CLSI protocol based broth microdilution assay. The following applies: time hrs 18-20. The method in brief: as §1
In the case of `CC(=O)Nc1nnc(S(N)(=O)=O)s1` [ACETAZOLAMIDE], the MIC is greater than 64 µg/mL.
On the same count and under the same terms, next, `NS(=O)(=O)c1nnc(NC(=O)CC2CCCCC2)s1`: greater than 64 µg/mL.

The test system of the next data set is Enterococcus faecium. In words: Inhibition of carbonic anhydrase in Enterococcus faecium HM-965 assessed as antibacterial activity incubated for 18 to 20 hrs in presence of ambient air by CLSI protocol based broth microdilution assay. As to conditions: time hrs 18-20. The method in brief: as §1
Take `CC(=O)Nc1nnc(S(N)(=O)=O)s1` [ACETAZOLAMIDE]: the MIC was determined as 2 µg/mL.
Turning to `NS(=O)(=O)c1nnc(NC(=O)CC2CCCCC2)s1`, the MIC was 0.06 µg/mL.

In the next data set the test system is Enterococcus faecium. In words: Inhibition of carbonic anhydrase in Enterococcus faecium ATCC 700221 assessed as antibacterial activity incubated for 18 to 20 hrs in presence of ambient air by CLSI protocol based broth microdilution assay. As to conditions: time hrs 18-20. The method in brief: as §1
For `CC(=O)Nc1nnc(S(N)(=O)=O)s1` [ACETAZOLAMIDE], the MIC turned out to be 1 µg/mL.
Same read-out and setting: next, `NS(=O)(=O)c1nnc(NC(=O)CC2CCCCC2)s1`: 0.06 µg/mL.

For a further data set, the system named is Enterococcus faecium. Briefly: Inhibition of carbonic anhydrase in Enterococcus faecium NR-31971 assessed as antibacterial activity incubated for 18 to 20 hrs in presence of 5% CO2 by CLSI protocol based broth microdilution assay. As to conditions: time hrs 18-20. The method in brief:
as §1
Consider `CC(=O)Nc1nnc(S(N)(=O)=O)s1` [ACETAZOLAMIDE], for which the MIC is greater than 64 µg/mL.
On the same count and under the same terms, next, `NS(=O)(=O)c1nnc(NC(=O)CC2CCCCC2)s1`: greater than 64 µg/mL.

Tested on in a further data set: not listed separately
Briefly: Cytotoxicity against human Caco2 cells incubated for 2 hrs by MTS assay. Type of data set: cell-based. As to conditions: Caco-2 cells. A digest of the protocol:
(§4)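 Caco-2 cells maintained in DMEM with 10% FBS, non-essential amino acids and penicillin-streptomycin at 37 °C, 5% CO₂. Compound exposure for 2 h in serum-free medium at several concentrations; DMSO-matched controls. Viability expressed relative to DMSO controls (mean ± SD), and CC₅₀ derived.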
For orientation: Tetrazolium dyes change colour on reduction, which living cells bring about.
For `NS(=O)(=O)c1nnc(NC(=O)CC2CCCCC2)s1`, the CC50 (commonly the concentration that lowers cell viability or growth by half) at 2 h was greater than 128 µg/mL.

The next data set concerns Enterococcus faecium. Briefly: Antibacterial activity against Enterococcus faecium ATCC 700221 by CLSI protocol based assay.
Conditions: not given
Type of data set: functional. The method in brief: as §2
The compound `CC(=O)Nc1nnc(S(N)(=O)=O)s1` [ACETAZOLAMIDE] yielded an MIC of 0.5 µg/mL (≈ 2.25 µM).

The subject of another data set is Enterococcus faecium. In words: Antibacterial activity against Enterococcus faecium NR-31916 incubated for 18 to 20 hrs under aerobic condition by CLSI protocol based broth microdilution assay. Type of data set: functional. The following applies: time hrs 18-20. The method in brief:
as §2
For `NS(=O)(=O)c1nnc(NC(=O)CC2CCCCC2)s1`, the MIC is 0.125 µg/mL (≈ 0.411 µM).

Tested on in another data set: not listed separately
Briefly: Apparent permeability across apical to basolateral side in human Caco2 cells. Type of data set: ADME, cell-based. As to conditions: caco-2. The method in brief:
as §3
For orientation: Caco-2 cells form a polarised layer with tight junctions and transporters.
As for `CC(=O)Nc1nnc(S(N)(=O)=O)s1` [ACETAZOLAMIDE], the Papp A→B (in general, the apparent permeability from the apical to the basolateral side of a cell layer) was 0.19 ×10⁻⁶ cm/s.

The next data set has as its system Enterococcus faecium. Briefly: Inhibition of carbonic anhydrase in Enterococcus faecium NR-31972 assessed as antibacterial activity incubated for 18 to 20 hrs in presence of 5% CO2 by CLSI protocol based broth microdilution assay. The following applies: time hrs 18-20. A digest of the protocol:
as §1
In the case of `CC(=O)Nc1nnc(S(N)(=O)=O)s1` [ACETAZOLAMIDE], the MIC was greater than 64 µg/mL.
In the case of `NS(=O)(=O)c1nnc(NC(=O)CC2CCCCC2)s1`, the MIC is greater than 64 µg/mL.

A further data set relates to Enterococcus faecalis. In words: Inhibition of carbonic anhydrase in Enterococcus faecalis HM-334 assessed as antibacterial activity incubated for 18 to 20 hrs in presence of 5% CO2 by CLSI protocol based broth microdilution assay. The following applies: time hrs 18-20. A digest of the protocol:
as §1
Consider `CC(=O)Nc1nnc(S(N)(=O)=O)s1` [ACETAZOLAMIDE], for which the MIC is greater than 64 µg/mL.
For the compound `NS(=O)(=O)c1nnc(NC(=O)CC2CCCCC2)s1`, the MIC is greater than 64 µg/mL.

The subject of another data set is Caco-2. In words: Cytotoxicity against human Caco2 cells at 128 ug/ml incubated for 2 hrs by MTS assay. Type of data set: cell-based. The following applies: caco-2, 2 h, dose 128 µg/ml. A digest of the protocol: as §4
Regarding `NS(=O)(=O)c1nnc(NC(=O)CC2CCCCC2)s1`, the Activity entry is reported as “Non-Toxic”.

The next data set has as its system Enterococcus faecalis. In words: Antibacterial activity against Enterococcus faecalis NR-31975 incubated for 18 to 20 hrs under aerobic condition by CLSI protocol based broth microdilution assay. The following applies: time hrs 18-20. Type of data set: functional, organism-based. A digest of the protocol: as §2
With `NS(=O)(=O)c1nnc(NC(=O)CC2CCCCC2)s1`, the result was Active.

The subject of the next data set is Enterococcus faecalis. In words: Antibacterial activity against Enterococcus faecalis NR-31970 incubated for 18 to 20 hrs under aerobic condition by CLSI protocol based broth microdilution assay. As to conditions: time hrs 18-20. It is filed as functional, organism-based. A digest of the protocol: as §2
In the case of `NS(=O)(=O)c1nnc(NC(=O)CC2CCCCC2)s1`, the result was Active.
